Reference: ChEMBL document CHEMBL5058577, “EUbOPEN Chemogenomics Library 2 (Multiplex)” (2022)

Tested on: U2OS
Test: Multiplex assay against U2OS
Assay type: toxicity, cell-based
Conditions: human
In short: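 Cells were classed with CellPathfinder machine-learning gating, first as Hoechst high-intensity objects or normal cells, then (normal cells) as healthy, pyknosed or fragmented nuclei, and finally (pyknosed cells) as mitotic or apoptotic. Staining of live cells at seeding used Hoechst33342, BioTracker Green Microtubule Cytoskeleton Dye, MitoTracker Red and Annexin V Alexa Fluor 680, with imaging on a CQ1 microscope at 37°C and 5% CO2 after compound addition. Tubulin, mitochondrial-mass and membrane-permeability phenotypes are per cents of healthy-nucleus cells.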

[1] = 12 h, 1 µM, compound concentration 1 uM, replicate 1
[2] = 12 h, 1 µM, compound concentration 1 uM, replicate 2
[3] = 12 h, 10 µM, compound concentration 10 uM, replicate 1
[4] = 12 h, 10 µM, compound concentration 10 uM, replicate 2
[5] = 24 h, 1 µM, compound concentration 1 uM, replicate 1
[6] = 24 h, 1 µM, compound concentration 1 uM, replicate 2
[7] = 24 h, 10 µM, compound concentration 10 uM, replicate 1
[8] = 24 h, 10 µM, compound concentration 10 uM, replicate 2
[9] = 48 h, 1 µM, compound concentration 1 uM, replicate 1
[10] = 48 h, 1 µM, compound concentration 1 uM, replicate 2
[11] = 48 h, 10 µM, compound concentration 10 uM, replicate 1
[12] = 48 h, 10 µM, compound concentration 10 uM, replicate 2

CCCn1c(=O)c2[nH]c(C3CCCC3)nc2n(CCC)c1=O [1,3-DIPROPYL-8-CYCLOPENTYLXANTHINE [DPCPX]]
Population Apoptotic (%) [1]: 87% | Population Fragmented Nuclei (%) [1]: 25% | Population Healthy Nuclei (%) [1]: 64% | Population Hoechst High Intensity Objects (%) [1]: 1% | Population Membrane Permeable-Phenotype (%) [1]: 1% | Population Mitochondria Different-Phenotype (%) [1]: 3% | Population Mitotic Cells (%) [1]: 12% | Population Normal (%) [1]: 98% | Population Pyknosed Nuclei (%) [1]: 9% | Population Tubulin-Different-Phenotype (%) [1]: 1% | Total Cell Count [1]: 250 | Population Apoptotic (%) [2]: 93% | Population Fragmented Nuclei (%) [2]: 15% | Population Healthy Nuclei (%) [2]: 72% | Population Hoechst High Intensity Objects (%) [2]: 0% | Population Membrane Permeable-Phenotype (%) [2]: 7% | Population Mitochondria Different-Phenotype (%) [2]: 4% | Population Mitotic Cells (%) [2]: 6% | Population Normal (%) [2]: 100% | Population Pyknosed Nuclei (%) [2]: 12% | Population Tubulin-Different-Phenotype (%) [2]: 5% | Total Cell Count [2]: 125 | Population Apoptotic (%) [3]: 68% | Population Fragmented Nuclei (%) [3]: 30% | Population Healthy Nuclei (%) [3]: 60% | Population Hoechst High Intensity Objects (%) [3]: 2% | Population Membrane Permeable-Phenotype (%) [3]: 5% | Population Mitochondria Different-Phenotype (%) [3]: 1% | Population Mitotic Cells (%) [3]: 31% | Population Normal (%) [3]: 97% | Population Pyknosed Nuclei (%) [3]: 9% | Population Tubulin-Different-Phenotype (%) [3]: 3% | Total Cell Count [3]: 206 | Population Apoptotic (%) [4]: 100% | Population Fragmented Nuclei (%) [4]: 21% | Population Healthy Nuclei (%) [4]: 69% | Population Hoechst High Intensity Objects (%) [4]: 3% | Population Membrane Permeable-Phenotype (%) [4]: 6% | Population Mitochondria Different-Phenotype (%) [4]: 9% | Population Mitotic Cells (%) [4]: 0% | Population Normal (%) [4]: 96% | Population Pyknosed Nuclei (%) [4]: 8% | Total Cell Count [4]: 96 | Population Apoptotic (%) [5]: 83% | Population Fragmented Nuclei (%) [5]: 24% | Population Healthy Nuclei (%) [5]: 68% | Population Hoechst High Intensity Objects (%) [5]: 3% | Population Membrane Permeable-Phenotype (%) [5]: 5% | Population Mitochondria Different-Phenotype (%) [5]: 3% | Population Mitotic Cells (%) [5]: 16% | Population Normal (%) [5]: 96% | Population Pyknosed Nuclei (%) [5]: 7% | Population Tubulin-Different-Phenotype (%) [5]: 4% | Total Cell Count [5]: 261 | Population Apoptotic (%) [6]: 87% | Population Fragmented Nuclei (%) [6]: 13% | Population Healthy Nuclei (%) [6]: 74% | Population Hoechst High Intensity Objects (%) [6]: 2% | Population Membrane Permeable-Phenotype (%) [6]: 8% | Population Mitotic Cells (%) [6]: 12% | Population Normal (%) [6]: 97% | Population Pyknosed Nuclei (%) [6]: 11% | Total Cell Count [6]: 138 | Population Apoptotic (%) [7]: 89% | Population Fragmented Nuclei (%) [7]: 27% | Population Healthy Nuclei (%) [7]: 64% | Population Hoechst High Intensity Objects (%) [7]: 2% | Population Membrane Permeable-Phenotype (%) [7]: 7% | Population Mitochondria Different-Phenotype (%) [7]: 0% | Population Mitotic Cells (%) [7]: 10% | Population Normal (%) [7]: 97% | Population Pyknosed Nuclei (%) [7]: 8% | Population Tubulin-Different-Phenotype (%) [7]: 0% | Total Cell Count [7]: 234 | Population Apoptotic (%) [8]: 100% | Population Fragmented Nuclei (%) [8]: 21% | Population Healthy Nuclei (%) [8]: 71% | Population Hoechst High Intensity Objects (%) [8]: 4% | Population Membrane Permeable-Phenotype (%) [8]: 3% | Population Mitochondria Different-Phenotype (%) [8]: 3% | Population Mitotic Cells (%) [8]: 0% | Population Normal (%) [8]: 95% | Population Pyknosed Nuclei (%) [8]: 6% | Total Cell Count [8]: 120 | Population Apoptotic (%) [9]: 86% | Population Fragmented Nuclei (%) [9]: 20% | Population Healthy Nuclei (%) [9]: 69% | Population Hoechst High Intensity Objects (%) [9]: 1% | Population Membrane Permeable-Phenotype (%) [9]: 3% | Population Mitochondria Different-Phenotype (%) [9]: 1% | Population Mitotic Cells (%) [9]: 13% | Population Normal (%) [9]: 98% | Population Pyknosed Nuclei (%) [9]: 10% | Population Tubulin-Different-Phenotype (%) [9]: 2% | Total Cell Count [9]: 364 | Population Apoptotic (%) [10]: 92% | Population Fragmented Nuclei (%) [10]: 17% | Population Hoechst High Intensity Objects (%) [10]: 2% | Population Membrane Permeable-Phenotype (%) [10]: 8% | Population Mitochondria Different-Phenotype (%) [10]: 4% | Population Mitotic Cells (%) [10]: 8% | Population Normal (%) [10]: 97% | Population Pyknosed Nuclei (%) [10]: 13% | Population Tubulin-Different-Phenotype (%) [10]: 3% | Total Cell Count [10]: 196 | Population Apoptotic (%) [11]: 77% | Population Fragmented Nuclei (%) [11]: 24% | Population Healthy Nuclei (%) [11]: 62% | Population Hoechst High Intensity Objects (%) [11]: 2% | Population Membrane Permeable-Phenotype (%) [11]: 4% | Population Mitochondria Different-Phenotype (%) [11]: 1% | Population Mitotic Cells (%) [11]: 22% | Population Normal (%) [11]: 97% | Population Pyknosed Nuclei (%) [11]: 12% | Population Tubulin-Different-Phenotype (%) [11]: 3% | Total Cell Count [11]: 322 | Population Apoptotic (%) [12]: 100% | Population Fragmented Nuclei (%) [12]: 19% | Population Healthy Nuclei (%) [12]: 73% | Population Hoechst High Intensity Objects (%) [12]: 3% | Population Membrane Permeable-Phenotype (%) [12]: 5% | Population Mitochondria Different-Phenotype (%) [12]: 3% | Population Mitotic Cells (%) [12]: 0% | Population Normal (%) [12]: 96% | Population Pyknosed Nuclei (%) [12]: 6% | Population Tubulin-Different-Phenotype (%) [12]: 0% | Total Cell Count [12]: 165
